Screening results (PubChem)
PME-1 primary – PME-1 inhibitors via competitive probe labeling, primary screen, biochemical, fluorescence polarization, FP-Rh probe, HTS; recombinant PME-1; Protein phosphatase methylesterase 1 (Homo sapiens), Q9Y570; inhibition, % at 5.9 µM; actives 0.53% (n = 320,000); AID 2130, 2009;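 active = inhibition above the campaign mean of all compounds plus 3 SD, cut at about 26% in these data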;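 also: competitive labeling of PME-1 active site by serine hydrolase directed probe; inhibitors block probe labeling so polarization falls and inhibition rises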
Fam108B inh – mouse Fam108B serine hydrolase inhibitors, primary screen, counter-screen for RBBP9 inhibitor project, biochemical, fluorescence polarization; recombinant Fam108B, FP-Rh probe fluorescence polarization; inhibition, % at 9.51 µM; AID 1947, 2009; actives 0.33% (n = 300,000);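 active = inhibition above the screen mean inhibition plus 3 SD, computed separately per campaign, cut at about 18% in these data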;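 also: inhibitors lower polarization as less probe binds the enzyme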
PAD4 FP inh – human PAD4 inhibitors, primary screen, biochemical, fluorescence polarization, 1536-well format; Protein-arginine deiminase type-4 (Homo sapiens), Q9UM07; recombinant PAD4, RCA probe fluorescence polarization; inhibition, % at 6.36 µM; actives 0.41% (n = 330,000);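 active = percent inhibition above a cutoff equal to the mean of all tested compounds plus 3 SD, cut at about 15% in these data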
RBBP9 inh – human RBBP9 inhibitors, primary screen, biochemical, fluorescence polarization, FP-Rh probe, HTS; Serine hydrolase RBBP9 (Homo sapiens), O75884; recombinant RBBP9; inhibition, % at 7.94 µM; actives 0.2% (n = 220,000);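 active = inhibition above the campaign mean of all tested compounds plus 3 SD, cut at about 14% in these data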
Target sequence (O75884 whole entry, looked up): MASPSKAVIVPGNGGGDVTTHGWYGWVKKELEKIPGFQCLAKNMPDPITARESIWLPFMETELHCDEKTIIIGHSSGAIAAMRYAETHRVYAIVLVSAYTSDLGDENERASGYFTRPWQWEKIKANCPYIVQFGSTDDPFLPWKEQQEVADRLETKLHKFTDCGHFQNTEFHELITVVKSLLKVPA
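Measured by – fluorescence polarization · Test system – RBBP9 protein · Input – 2.5 µM RBBP9 dispensing solution, before mixing · Measure – percent inhibition from mP, scaled between DMSO and no-protein wells · Benchmarks – DMSO-treated enzyme wells and wells lacking RBBP9 · Times – preincubation 30 min plus labeling 45 min at 25 °C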
PRMT1 inh – PRMT1 methyltransferase inhibitors, primary screen, biochemical, fluorescence polarization; Protein arginine N-methyltransferase 1 (Homo sapiens), Q99873; recombinant PRMT1, activity-based probe fluorescence polarization; inhibition, % at 2.79 µM; actives 1.3% (n = 370,000); AID 652257, 2013;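 active = inhibition above about 21% made by adding two undisclosed values, limit read from the data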
GSTO1 inh – inhibitors of recombinant GSTO1, primary screen, counter-screen for RBBP9 inhibitor project, biochemical, fluorescence polarization; Glutathione S-transferase omega-1 (Homo sapiens), P78417; activity-based probe fluorescence polarization; inhibition, % at 5.96 µM; actives 1.1% (n = 300,000); AID 1974, 2009;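 active = inhibition above the campaign mean inhibition plus 3 SD, cut at about 35% in these data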
Target sequence (P78417 whole entry, looked up): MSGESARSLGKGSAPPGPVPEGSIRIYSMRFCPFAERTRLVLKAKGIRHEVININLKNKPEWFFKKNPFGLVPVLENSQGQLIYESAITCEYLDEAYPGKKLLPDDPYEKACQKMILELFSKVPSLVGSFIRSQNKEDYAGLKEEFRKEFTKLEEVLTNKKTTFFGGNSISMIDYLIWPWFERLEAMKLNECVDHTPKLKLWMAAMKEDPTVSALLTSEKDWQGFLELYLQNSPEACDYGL
PAD4 FP conf – human PAD4 inhibitors, confirmation, biochemical, fluorescence polarization | shares compounds with PAD4 FP inh | recombinant PAD4, RCA probe fluorescence polarization | inhibition, % at 6.36 µM | actives 28% (n = 1,200) | AID 488796, 2010;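 active = mean inhibition across replicates above the hit cutoff set by the earlier primary screen, cut at about 15% in these data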;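 also: inhibitors block active-site labeling by the probe so polarization falls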
Numbers stand for hits. Rows were chosen to be rich in hits. Some 2.3% of all compounds tested hit in one or more screens of this group.

`CCOC(=O)c1c(-c2ccc(OC)cc2)csc1NC(=O)CSc1ccccc1` gave PME-1 primary inactive, Fam108B inh inactive, PAD4 FP inh 19.9, RBBP9 inh inactive, PRMT1 inh inactive, GSTO1 inh inactive and PAD4 FP conf inactive.
Screening C=CCn1c(NC)cc(=O)n(C)c1=O returned PME-1 primary inactive, Fam108B inh inactive, PAD4 FP inh 20.5, RBBP9 inh inactive, PRMT1 inh inactive, GSTO1 inh inactive and PAD4 FP conf inactive.
`Cc1cc(C)cc(NC(=O)C2CCCC2)c1` gave PME-1 primary inactive, Fam108B inh inactive, PAD4 FP inh inactive, RBBP9 inh inactive, PRMT1 inh inactive and GSTO1 inh inactive.
For COC(=O)c1cccc(NC(=O)CCc2c(C)noc2C)c1 the results were PME-1 primary inactive, PAD4 FP inh 31, PRMT1 inh inactive and PAD4 FP conf inactive.
COCCNC(=O)C(c1ccncc1)N(C(=O)Cn1nnc2ccccc21)c1ccc(OC)cc1 (stereo not drawn) was read as PME-1 primary inactive, Fam108B inh inactive, PAD4 FP inh 16.0, RBBP9 inh inactive, PRMT1 inh inactive, GSTO1 inh inactive and PAD4 FP conf 18.6.
For CCN(CC)C(=O)Oc1ccc2ccccc2c1Br the results were PME-1 primary inactive, Fam108B inh inactive, PAD4 FP inh inactive, RBBP9 inh inactive, PRMT1 inh inactive and GSTO1 inh inactive.
For Cc1[nH][nH]c(=O)c1C(c1ccc(-c2ccc(F)cc2)o1)c1c(C)[nH][nH]c1=O the results were PME-1 primary inactive, Fam108B inh inactive, PAD4 FP inh 48, RBBP9 inh inactive, PRMT1 inh 22, GSTO1 inh 52 and PAD4 FP conf inactive.
`CCOc1cc(/C=N/Nc2nnc(C)n2N)ccc1O` gave PME-1 primary inactive, Fam108B inh inactive, PAD4 FP inh 50, PRMT1 inh inactive, GSTO1 inh 37 and PAD4 FP conf inactive.
`Cc1ccc(C(C(=O)NC(C)(C)C)N(CCCN2CCOCC2)C(=O)c2ccc(-c3ccccc3)[nH]2)o1` (stereo not drawn) gave PME-1 primary inactive, Fam108B inh inactive, PAD4 FP inh inactive, RBBP9 inh inactive, PRMT1 inh inactive and GSTO1 inh inactive.
Cn1ccnc1C(=O)c1cccc(Br)c1 was read as PME-1 primary inactive, Fam108B inh inactive, PAD4 FP inh inactive, PRMT1 inh inactive and GSTO1 inh inactive.
COc1ccc(NC(=O)C(Cl)=C(Cl)Cl)cn1 was read as RBBP9 inh inactive and PRMT1 inh inactive.
`CCc1cc(C(=O)O)c(NC(=O)/C=C/c2ccc(OC)cc2)s1` gave PME-1 primary inactive, Fam108B inh inactive, PAD4 FP inh inactive, RBBP9 inh inactive, PRMT1 inh inactive and GSTO1 inh inactive.
For COc1cc(C(=O)c2nccc3cc(OC)c(OC)cc23)c([N+](=O)[O-])cc1OC the results were PME-1 primary inactive, Fam108B inh inactive, PAD4 FP inh 40, RBBP9 inh inactive, PRMT1 inh inactive, GSTO1 inh 55 and PAD4 FP conf inactive.
Screening NC(=O)c1ccsc1NC(=O)COC(=O)CCCOc1ccccc1 returned PRMT1 inh inactive.
COC(=O)c1[nH]c(=O)c2ccccc2c1O was read as PME-1 primary inactive, Fam108B inh inactive, PAD4 FP inh 31, RBBP9 inh inactive, GSTO1 inh inactive and PAD4 FP conf inactive.
